High-throughput results deposited in PubChem by several laboratories.
In the library only some 4.5% were active in any assay of this set; here they are far more common.
HCV NS3 hel inh = blocks Hepatitis C virus NS3 helicase unwinding. NS3 helicase DNA unwinding, Cy5 molecular beacon fluorescence. 290,000 tested, 0.56% active. inhibition, % at 10.9 µM;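 active = inhibition above the mean of all tested compounds plus 3 SD, set per campaign, cut at about 35% in these data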;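 note: 0% = DMSO wells and 100% = thioflavine S control wells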
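Assay system – hepatitis C virus NS3 helicase domain fragment enzyme · Buffer or medium – MOPS pH 6.5, MgCl2, DTT, Tween20, BSA · Reagent – Cy5/quencher beacon DNA duplex and ATP to start · Compound – single 10.9 µM dose · Timing – 1 h at 25 °C · Technique – Cy5 beacon fluorescence read at start and 1 h · Measure – % inhibition of unwinding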
UPR CHOP act = activators of apoptotic arm of unfolded protein response (CHOP); CHO-CHOP luciferase reporter, UPR activation, luminescence; percent of tunicamycin response over DMSO baseline; activation, % at 10 µM; 330,000 tested, 0.34% active;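 active = at 10 µM dose, activation of 40% or more, normalized to positive control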;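 note: 100% = tunicamycin at 10 µg/mL and 0% = DMSO alone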
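Dosing – one dose, 10 µM in 0.5% DMSO · System – CHO-CHOP cells, stable luciferase reporter of PERK-eIF2a-CHOP signalling · Input – 500 cells/well · Control set – tunicamycin 10 µg/mL final as positive, DMSO-only wells as negative · Timing – 6 h compound treatment, 37 °C · Measure – % activation vs tunicamycin · Technique – luminescence read with Steady-Glo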
p97 inhibitor = inhibitors of human p97 ATPase; 220,000 tested, 0.42% active; inhibition, % at 8 µM; P55072; recombinant p97 ATPase, Kinase-Glo ATP luminescence, 3 h; in the data active = inhibition above about 15%;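 note: 0% = DMSO vehicle and 100% = wells lacking enzyme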
Target sequence (P55072 whole entry, looked up): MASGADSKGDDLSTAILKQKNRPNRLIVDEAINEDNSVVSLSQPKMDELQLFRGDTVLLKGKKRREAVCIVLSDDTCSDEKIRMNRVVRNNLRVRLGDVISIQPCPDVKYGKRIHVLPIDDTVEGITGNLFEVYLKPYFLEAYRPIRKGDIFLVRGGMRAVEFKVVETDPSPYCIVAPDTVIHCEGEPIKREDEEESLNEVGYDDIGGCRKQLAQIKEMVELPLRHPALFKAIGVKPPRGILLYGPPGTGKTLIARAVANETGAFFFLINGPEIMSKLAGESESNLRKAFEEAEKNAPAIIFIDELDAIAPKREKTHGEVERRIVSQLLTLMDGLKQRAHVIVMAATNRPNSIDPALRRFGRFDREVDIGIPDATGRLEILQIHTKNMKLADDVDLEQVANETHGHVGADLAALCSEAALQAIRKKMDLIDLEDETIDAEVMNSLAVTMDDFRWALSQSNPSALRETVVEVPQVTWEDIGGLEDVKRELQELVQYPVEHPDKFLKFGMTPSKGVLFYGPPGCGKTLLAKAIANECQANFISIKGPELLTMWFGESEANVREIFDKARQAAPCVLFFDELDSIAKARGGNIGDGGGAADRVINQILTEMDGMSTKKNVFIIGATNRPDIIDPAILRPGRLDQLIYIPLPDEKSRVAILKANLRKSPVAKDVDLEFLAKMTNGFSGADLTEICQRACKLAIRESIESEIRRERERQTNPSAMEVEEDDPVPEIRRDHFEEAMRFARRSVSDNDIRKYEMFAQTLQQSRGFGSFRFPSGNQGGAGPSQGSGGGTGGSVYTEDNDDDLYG
M18AAP inhibitor = blocks P. falciparum M18 aspartyl aminopeptidase; recombinant PfM18AAP, H-Glu-NHMec fluorogenic cleavage; 290,000 tested, 1.2% active; AID 1822; inhibition, % at 7.35 µM;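 active = inhibition above the campaign mean inhibition over all tested compounds plus 3 SD, cut at about 28% in these data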;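 note: 0% = plate median of test compound wells and 100% = 2 mM ZnCl2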
CHOP inhibitor = inhibitors of CHOP induction in ER stress response; inhibition, % at 10 µM; 220,000 tested, 3.8% active; CHO-K1 CHOP-promoter luciferase, tunicamycin-induced, 15-18 h;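 active = compounds that reduced the stress-induced luciferase reporter signal by more than about 70% of percent inhibition, limit read from the data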;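 note: 0% = tunicamycin plus vehicle and 100% = wells without tunicamycin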
XBP1 UPR activ = activators of adaptive arm of unfolded protein response (XBP1); CHO-XBP1 luciferase reporter, IRE1-XBP1 UPR activation, luminescence; percent of tunicamycin response, DMSO as zero; activation, % at 20 µM; 330,000 tested, 0.33% active;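 active = versus positive control, 20 µM dose yields 30% or more activation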;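 note: 100% = tunicamycin at 10 µg/mL and 0% = DMSO only wells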
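Material: IRE1-XBP1 luciferase reporter CHO line / Quantity: one thousand reporter cells per well / Buffer or medium: F12 with 10% serum / Compound: 20 µM single concentration, DMSO 1% / Times: 6 h treatment, 37 °C / Detection: Steady-Glo luciferase glow luminescence, 10 min after reagent addition / Benchmarks: tunicamycin high, DMSO low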
CHOP inh conf = confirmation of CHOP induction inhibitors. CHO-CHOP promoter luciferase reporter, tunicamycin-induced, luminescence. 2,100 tested, 45% active. inhibition, % at 10 µM. shares compounds with CHOP inhibitor;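 active = mean of three repeat readings of reporter signal inhibition above a set limit, cut at about 70% in these data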;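 note: 0% = tunicamycin plus vehicle and 100% = wells lacking tunicamycin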
An asterisk follows results filed as active; / = no result given.

SMILES	HCV NS3 hel inh	UPR CHOP act	p97 inhibitor	M18AAP inhibitor	CHOP inhibitor	XBP1 UPR activ	CHOP inh conf
Oc1ccc(Nc2nc(-c3cccnc3)cs2)cc1	-6	15	/	19	/	0	/
O=C(N=Nc1c(O)[nH]c2ccccc12)c1ccc(CN2CCOCC2)cc1	-3	3	-3	4	0	-3	/
FC(F)(F)c1cccc(NC(=S)N2CCN(c3cccc(C(F)(F)F)c3)CC2)c1	-11	-1	-2	-7	107*	-1	116*
CC(=O)Nc1ccc(NC2=Nc3ccccc3N3C2=Nc2c(c(C)nn2-c2ccccc2)C3c2ccccc2)cc1 (centres undefined)	11	-3	-6	-2	106*	-4	119*
COc1ccccc1Cn1c(=O)oc2ccc(C)cc21	-3	3	/	6	/	-3	/
COc1cc(C)c(NC(=O)C2CCN(S(=O)(=O)c3cccs3)CC2)cc1OC	/	-2	/	/	/	-1	/
CC(C)(C)OC(=O)N[C@@H](Cc1ccccc1)c1nnc(S(=O)(=O)Cc2ccccc2)o1	-10	-10	-1	-153	109*	-5	125*
NS(=O)(=O)c1ccc(N2N=C(c3ccccc3)CC2c2ccc(F)cc2)cc1 (centres undefined)	-13	-2	6	5	105*	0	-26
O=C1N(c2ccccc2)C[C@@H]2C[C@@H](c3cccs3)N3CCC[C@@]123	2	0	5	-10	98*	-4	91*
COc1cccc(/C=N\NC(=O)c2ccc(Cn3cc(Br)c([N+](=O)[O-])n3)o2)c1O	-38	1	6	10	97*	-2	-1
O=Cc1ccc(Sc2nnc(-c3ccccc3)o2)c([N+](=O)[O-])c1	-7	0	9	0	97*	8	-28
Cc1cc(O)c(NC(=S)NC(=O)c2ccc(-c3ccc(Cl)cc3)o2)cc1C	12	2	9	2	105*	-3	113*
Cc1ccn2cc(-c3cccc(NC(=O)C(C)C)c3)nc2c1	8	5	-1	2	-7	2	/
COC(=O)c1cc2cc(NS(=O)(=O)c3ccc(C)cc3)ccc2s1	-9	-1	-2	-1	103*	1	14
CC1(c2ccccc2)CC(C)(C)n2c(O)c(C3=NC(=S)NC3=O)c3cccc1c32 (centres undefined)	9	2	4	4	104*	19	109*
Cc1ccnc(NS(=O)(=O)c2ccc(NC(=O)C3CCCCC3)cc2)n1	-9	1	2	-4	27	-2	/
Clc1ccc(-c2csc(N/N=C/c3cccnc3)n2)c(Cl)c1	2	0	3	0	98*	2	87*
O=C1CC(Sc2nnnn2-c2ccccc2)C(=O)N1c1cccc(Cl)c1 (centres undefined)	16	2	-3	-125	110*	-7	111*
Cc1ccc(N=C2C(=O)Nc3ccccc32)cc1	-5	-2	/	1	/	-1	/
O=C(NC(c1ccccc1)c1c(O)ccc2ccccc12)c1ccccc1Cl (centres undefined)	2	0	2	5	107*	-2	125*
O=C(Nc1nnc(C2=COCCO2)o1)c1cccc([N+](=O)[O-])c1	8	1	/	-12	/	-1	/
Fc1cc(F)c2nc(Nc3nc4cc5c(cc4s3)OCO5)sc2c1	5	/	1	-14	109*	/	84*
CCCCn1c(N)c(N(CCOC)C(=O)c2ccc(S(=O)(=O)N3CCCCC3)cc2)c(=O)[nH]c1=O	/	2	/	/	/	0	/
O=[N+]([O-])c1ccc(Sc2nc3ccccc3o2)c([N+](=O)[O-])c1	4	-2	4	-10	109*	-5	122*
CCCCS(=O)(=O)N1CCC(C(=O)Oc2ccc(Cl)cc2)CC1	-9	0	/	-1	/	-2	/
SMILES	HCV NS3 hel inh	UPR CHOP act	p97 inhibitor	M18AAP inhibitor	CHOP inhibitor	XBP1 UPR activ	CHOP inh conf
O=C(Nc1ccc(N2CCCC2)cc1)c1ccc(Br)cc1	-57	6	/	4	/	-1	/
COc1ccccc1N1C(=O)C2CC(C)=C(C)CC2C1=O (centres undefined)	-2	0	0	2	13	0	/
Cc1cc(=O)n2c(C(=O)Nc3ccc(C)c(C)c3)c(C(=O)Nc3ccccc3)sc2n1	-5	2	4	2	97*	0	26
CN(C(=O)CSc1nnc(COc2ccccc2F)n1N)C1CCS(=O)(=O)C1 (centres undefined)	/	-1	/	/	/	-3	/
CCOC(=O)C1(CCc2ccccc2)CCN(C(=O)Cc2nonc2C)CC1	-7	4	-12	2	103*	4	-38
COc1ccc(NC(=O)CNC(=O)Cc2cccc3ccccc23)c(OC)c1	/	-1	/	/	/	-1	/
N#C/C(=C/c1ccc(N2CCCCC2)o1)c1cccc(F)c1	17	20	-3	13	103*	6	20
Cc1ccc(C(=C2C3C=CC2C2C(=O)NC(=O)C32)c2ccc(C)cc2)cc1 (centres undefined)	8	0	5	1	108*	-2	14
Cc1cc(C)c(C)c(S(=O)(=O)ON2C(=O)c3ccccc3C2=O)c1C	3	14	3	-1	101*	0	108*
NC(N)=N/N=C/c1cc([N+](=O)[O-])ccc1O	-5	1	6	27	-6	-1	/
Oc1ccc(/C=N\Nc2cc(N3CCOCC3)nc(N3CCOCC3)n2)c(O)c1	-2	4	11	26	-34	2	/
O=C(NCc1ccccc1)N1CCN(c2ccc(F)cc2)CC1	-1	-3	-1	2	-10	-1	/
O=C1c2cccc3c([N+](=O)[O-])ccc(c23)C(=O)N1c1ccc(Cl)cn1	7	16	6	3	109*	-6	51
CC1(C)CCCN(Cc2c(O)ccc3c(=O)c(-c4nc5ccccc5s4)c(N)oc23)C1	0	5	3	1	104*	-1	2
NC(N)=NC(N)=Nc1cccc2ccccc12	0	-1	-2	-17	-4	-5	/
O=S(=O)(NCC(Nc1ccc(Cl)cc1)c1ccccc1)c1ccc(Cl)cc1 (centres undefined)	14	-1	9	-7	108*	2	112*
CCN1C(=O)[C@H]2[C@@H](c3ccc(-c4ccc(OC)cc4)c(OC)c3)N3CCCC[C@@]3(C(=O)OC)[C@H]2C1=O	/	-1	/	/	/	-2	/
Nc1nc(N)nc(-c2ccc(Oc3ccccc3)cc2)n1	-11	-1	5	-2	9	-1	/
CN(C)NC1=CC(=[N+]2CCCC2)CC(C)(C)C1	0	0	5	1	-19	-1	/
CCN=c1scc(-c2ccc(F)cc2)n1/N=C/c1ccccn1	-7	3	3	-6	5	10	/
O=C(CNc1ccc2ccccc2c1)N/N=C/c1ccc(C(=O)O)cc1	1	-1	2	7	-2	1	/
